To fix the notation:
B1: NELF-E aptamer (parent)
chain: CCCAACGACUGCCGAGCGAGAUUACGCUUGAGCGCCCCACUGAGGAUGCCCACGGGCGAUUGGGGCACGG

The variants in the data set derive from B1. Nature of the data set: HiTS-RAP. The following applies: with NELF-E (Drosophila). The essentials:
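Aptamer DNA templates bearing a T7 promoter and a ter site were sequenced on an Illumina GAIIx flowcell. T7 RNA polymerase then transcribed them in situ, and GST-Tus halted transcription over 30 minutes at 37°C. After a 30-minute room-temperature equilibration with NELF-E-mOrange at 0.064 to 1000 nM in HEPES binding buffer, clusters were imaged, using only the first binding curve. Intensities normalised to sequencing intensity were averaged per sequence and fitted with weighted Hill fits to give Kd, retaining only fits whose variance stayed under 1,000,000.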
A word on the Kd: it is the equilibrium constant for the complex coming apart. CCCAUCGACUGCCGAGCGGGAUUACGCUUGAGCGCCCCACUGAGGAUGCCCACGGGCGAUUGGGGCACGG [A5U A19G]: the Kd stood at 7.47 nM. On to CCCAUCGACUGCCGAGCGUGAUUACGCUUGAGCGCCCCACUGAGGAUGCCCACGGGCGAUUGGGGCACGG [A5U A19U], for which the Kd turned out to be 6 nM. In the case of CCCAUCGACUGCCGAGCGAGGUUACGCUUGAGCGCCCCACUGAGGAUGCCCACGGGCGAUUGGGGCACGG [A5U A21G], the Kd was 7.74 nM. On to CCCAUCGACUGCCGAGCGAGUUUACGCUUGAGCGCCCCACUGAGGAUGCCCACGGGCGAUUGGGGCACGG [A5U A21U], for which the Kd came out at 6.61 nM.

CCCAGCGACUGCCGAGCGAGAUUACGCUUGAGCGCCCCACUGAGGAUGCCCACGGGCGACUGGGGCACGG [A5G U60C]: the Kd was 11.3 nM.

For the variant CCCAUCGAUUGCCGAGCGAGAUUACGCUUGAGCGCCCCACUGAGGAUGCCCACGGGCGAUUGGGGCACGG [A5U C9U], the Kd is 6.47 nM. In the case of CCCAUCGAGUGCCGAGCGAGAUUACGCUUGAGCGCCCCACUGAGGAUGCCCACGGGCGAUUGGGGCACGG [A5U C9G], the Kd was determined as 6.45 nM. As for CCCAUCGGCUGCCGAGCGAGAUUACGCUUGAGCGCCCCACUGAGGAUGCCCACGGGCGAUUGGGGCACGG [A5U A8G], the Kd was 6.23 nM. Turning to CCCAUCGCCUGCCGAGCGAGAUUACGCUUGAGCGCCCCACUGAGGAUGCCCACGGGCGAUUGGGGCACGG [A5U A8C], the Kd was determined as 8.3 nM. Next, CCCAUCGUCUGCCGAGCGAGAUUACGCUUGAGCGCCCCACUGAGGAUGCCCACGGGCGAUUGGGGCACGG [A5U A8U]: 6.78 nM. The figure for CCCAUCGACUGCCGAGCGAGAUUGCGCUUGAGCGCCCCACUGAGGAUGCCCACGGGCGAUUGGGGCACGG [A5U A24G] is 6.39 nM; for CCCAUCGACUGCCGAGCGAGAUUUCGCUUGAGCGCCCCACUGAGGAUGCCCACGGGCGAUUGGGGCACGG [A5U A24U] it is 6.21 nM. For CCCAGCGACUGCCGAGCGAGAUUACGCUUGAGCGCCCCACCGAGGAUGCCCACGGGCGAUUGGGGCACGG [A5G U41C], the Kd amounted to 84.9 nM.

As for CCCAGCGACUGCCGAGCGAGAUUACGCUUGAGCGCCCCACAGAGGAUGCCCACGGGCGAUUGGGGCACGG [A5G U41A], the Kd was 25 nM. Turning to CCCAGCGACUGCCGAGCGAGAUUACGCUUGAGCGCCCCACGGAGGAUGCCCACGGGCGAUUGGGGCACGG [A5G U41G], the Kd stood at 6.23 nM. The figure for CCCAUCGACUGCCGAGCGAGAUUACGCUUGAGCGCCCCACUGAGGAUGCCCACGGGCGGUUGGGGCACGG [A5U A59G] is 81.5 nM; for CCCAUCGACUGGCGAGCGAGAUUACGCUUGAGCGCCCCACUGAGGAUGCCCACGGGCGAUUGGGGCACGG [A5U C12G] it is 6.84 nM; for CCCAUCGACUGUCGAGCGAGAUUACGCUUGAGCGCCCCACUGAGGAUGCCCACGGGCGAUUGGGGCACGG [A5U C12U] it is 6.37 nM. Next, CCCAGCGACUGCCGAGCGAGAUUACGCUUGAGCGCCCCACUGAGGAUGCCCACGGGCGAUCGGGGCACGG [A5G U61C]: 64.6 nM. As to CCCAGCGACUGCCGAGCGAGAUUACGCUUGAGCGCCCCACUGAGGAUGCCCACGGGCGAUAGGGGCACGG [A5G U61A], the Kd was 37.8 nM. CCCAUCGACUGCCGAGCGAGAUUACGCUUGAGCGCCCCACUGAGGAUGCCCACGGGCGAUUGGGGCACGG [A5U]: the Kd was found to be 5.66 nM. As for CCCAUCGACUGCCGAGCGAGAUUACGCUUGAGCGCCCCACUGAGGAUGCCCACGGGCGAUUGGGGCGCGG [A5U A67G], the Kd came to 6.53 nM. Next, CCCAUCGACUGCCGAGCGAGAUUACGCUUGAGCGCCCCACUGAGGAUGCCCACGGGCGAUUGGGGCUCGG [A5U A67U]: 7.25 nM; CCCAUCGACUGCCGAGCGAGAUUACGCUUGGGCGCCCCACUGAGGAUGCCCACGGGCGAUUGGGGCACGG [A5U A31G]: 7.03 nM; CCCAUCGACUGCCGGGCGAGAUUACGCUUGAGCGCCCCACUGAGGAUGCCCACGGGCGAUUGGGGCACGG [A5U A15G]: 5.49 nM.

Turning to CCCAUCGACUGCCGUGCGAGAUUACGCUUGAGCGCCCCACUGAGGAUGCCCACGGGCGAUUGGGGCACGG [A5U A15U], the Kd came out at 6.62 nM. Turning to CCCAUCGACUGCCGAGCGAGAUUACGCUUGAGCGCCCCACUGAGGAUGCCCGCGGGCGAUUGGGGCACGG [A5U A52G], the Kd stood at 7.25 nM. The figure for CCCAUCGACUGCCGAGCGAGAUUACGCUUGAGCGCCCCACUGAGGAUGCCCUCGGGCGAUUGGGGCACGG [A5U A52U] is 18.4 nM; for CCCAUCGACUGCCGAGCGAGAUUACGCUUGAGCGCCCCACUGUGGAUGCCCACGGGCGAUUGGGGCACGG [A5U A43U] it is 99.1 nM; for CCCAUCGACUGCCGAGCGAGAUUACGCUUGAGCGCCCCACUGGGGAUGCCCACGGGCGAUUGGGGCACGG [A5U A43G] it is 15.1 nM. The figure for CCCAUCGACUGCCGAGCGAGAUUACGCUUGAGCGCCCCACUGAGGGUGCCCACGGGCGAUUGGGGCACGG [A5U A46G] is 34.6 nM; for CCCAUUGACUGCCGAGCGAGAUUACGCUUGAGCGCCCCACUGAGGAUGCCCACGGGCGAUUGGGGCACGG [A5U C6U] it is 4.75 nM. Take CCCAUAGACUGCCGAGCGAGAUUACGCUUGAGCGCCCCACUGAGGAUGCCCACGGGCGAUUGGGGCACGG [A5U C6A]: the Kd is 7.45 nM. For CCCAUGGACUGCCGAGCGAGAUUACGCUUGAGCGCCCCACUGAGGAUGCCCACGGGCGAUUGGGGCACGG [A5U C6G], the Kd was 5.7 nM. Next, CCCAGCGACUGCCGAGCGAGAUUACGCUCGAGCGCCCCACUGAGGAUGCCCACGGGCGAUUGGGGCACGG [A5G U29C]: 6.65 nM. Consider CCCAGCGACUGCCGAGCGAGAUUACGCUGGAGCGCCCCACUGAGGAUGCCCACGGGCGAUUGGGGCACGG [A5G U29G], for which the Kd was determined as 6.19 nM. On to CCCAUCGACUGCCGAGCGAGAUUACGCUUGAGCGCCCCGCUGAGGAUGCCCACGGGCGAUUGGGGCACGG [A5U A39G], for which the Kd stood at 8.51 nM. In the case of CCCAUCGACUGCCGAGCGAGAUUACGCUUGAGCGCCCCUCUGAGGAUGCCCACGGGCGAUUGGGGCACGG [A5U A39U], the Kd was 29.7 nM. For CCCAGCGACUGCCGAGCGAGAUUACGCUUGAGCGCCCCACUGAGGAGGCCCACGGGCGAUUGGGGCACGG [A5G U47G], the Kd amounted to 7.6 nM.

Source of the values: the RNAGym collection of RNA variant scans (doi:10.1038/nmeth.2970).
